In the array DNA melting data of Ke et al. (doi:10.1101/2024.01.08.574731):

Assays:
[1] = melting temperature; fluorescence melt of hairpins on a sequencing array, two-state fit, raised by 9.35 °C to match UV melts; details: sodium 0.088 M
Method in brief: (§1)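 Cy3 fluorescence of library hairpins on a sequenced MiSeq flow cell, with annealed Cy3 and quencher oligos, was imaged in 50 mM Na-HEPES pH 8.0, 25 mM NaCl in 2.5 °C steps up to 60 °C. Signals were normalised to pre-quench Cy3 and to control variants. Melting temperature and folding enthalpy came from bootstrapped two-state fits, inverse-variance combined over four replicates. Fitted temperatures were raised by 9.35 °C to match UV melts.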

[2] = folding enthalpy; higher = less favourable; fluorescence melt of hairpins on a sequencing array, two-state fit; details: sodium 0.088 M
Method in brief: as §1

| Sequence | Tm [1] [°C] | folding enthalpy [2] [kcal/mol] |
| --- | --- | --- |
| GCCAAGCGAAAGCTCAGC ((..(((....)))..)) | 37.3 | -13.6 |
| GCCAAGCGAAAGCTCGGC (((.(((....))).))) | 57.4 | -38.9 |
| GCCAAGCGAAAGCTTAGC ((.((((....)))).)) | 48.9 | -17.6 |
| GCCAAGGGAAACCTTAGC ((.((((....)))).)) | 33.2 | -19.3 |
| GCCAAGGGAAACCTTGGC (((((((....))))))) | 68.8 | -37.5 |
| GCCAATCCGAAAGGAGGC (((..(((....)))))) | 47 | -22.2 |
| GCCAATGGAAACACTGGC ((((.((....)).)))) | 41.9 | -31.9 |
| GCCAATGGAAACATCGGC (((.(((....))).))) | 44 | -28.9 |
| GCCAATGGAAACATTGAC (.(((((....))))).) | 37.7 | -22.2 |
| GCCACACCGAAAGGTGGC (((..(((....)))))) | 55.6 | -12.3 |
| GCCACAGGAAACTACGGC (((..((....))..))) | 39.5 | -30.8 |
| GCCACCGAAAGGTAAGGC ((((((....)))..))) | 52.6 | -26.9 |
| GCCACCGAAAGGTACGGC ((((((....)))..))) | 49 | -24.9 |
| GCCACCGAAAGGTATGGC ((((((....)))..))) | 52.8 | -36.9 |
| GCCACCGAAAGGTCGGC ((((((....))).))) | 59 | -29.9 |
| GCCACCGAAAGGTCGGGC ((((((....)))..))) | 48 | -25.6 |
| GCCACCGAAAGGTTCGGC ((((((....)))..))) | 46.5 | -16.8 |
| GCCACCGAAAGGTTGGC ((((((....))).))) | 60.5 | -33.9 |
| GCCACCGAAAGGTTGGGC ((((((....)))..))) | 52.6 | -20.8 |
| GCCACCGCGAAAGCGGGC (((..(((....)))))) | 47.5 | -7.35 |
| GCCACCGGAAACAGTGGC (((((.(....).))))) | 52.6 | -30.7 |
| GCCACCGGAAACGACGGC (((..((....))..))) | 41.4 | -24.9 |
| GCCACGCGAAAGCATTGC ((.(.((....)).).)) | 28.7 | -11.6 |

| Sequence | Tm [1] [°C] | folding enthalpy [2] [kcal/mol] |
| --- | --- | --- |
| GCCACGCGAAAGCGATGC ((..(((....)))..)) | 43.3 | -12.7 |
| GCCACGCGAAAGCGGAGC ((..(((....)))..)) | 54.4 | -17.1 |
| GCCACGCGAAAGCTTAGC ((.(.((....)).).)) | 30.1 | -6.78 |
| GCCAGAACGAAAGTTGGC (((..(((....)))))) | 49.8 | -35.8 |
| GCCAGACCGAAAGGTGGC (((..(((....)))))) | 53.7 | -42.4 |
| GCCAGACGAAAGTCGGC (((.(((....)))))) | 66.6 | -27.6 |
| GCCAGAGCGAAAGCTGGC (((..(((....)))))) | 60 | -31.3 |
| GCCAGAGGAAACCCTGGC (((((.(....).))))) | 52.4 | -41 |
| GCCAGAGGAAACTCTGAC (.(((((....))))).) | 38.6 | -18.3 |
| GCCAGCGAAAGCTAAGGC ((((((....)))..))) | 53.7 | -21.2 |
| GCCAGCGAAAGCTCCGGC ((((((....)))..))) | 44.5 | -19.9 |
| GCCAGGAAACTGGC (((((....))))) | 63.2 | -38.2 |
| GCCAGGCGAAAGCAAGGC (((..((....))..))) | 60.6 | -26.5 |
| GCCAGGCGAAAGCCACGC ((..(((....)))..)) | 38.8 | -13.1 |
| GCCAGGCGAAAGCCATGC ((..(((....)))..)) | 42.3 | -13.6 |
| GCCAGGCGAAAGCCCTGC ((..(((....)))..)) | 45.1 | -12.4 |
| GCCAGGCGAAAGCCGAGC ((..(((....)))..)) | 52.2 | -13.3 |
| GCCAGGCGAAAGCGGGGC (((..((....))..))) | 63.2 | -23.9 |
| GCCAGGCGAAAGCTTTGC ((.(.((....)).).)) | 33.4 | -11.5 |
| GCCAGTCGAAAGACGGC (((.(((....)))))) | 61.6 | -33.8 |
| GCCAGTTCGAAAGAAGGC (((..(((....)))))) | 37.1 | -20.2 |
| GCCATACCGAAAGGTGGC (((..(((....)))))) | 53.4 | -24.4 |
| GCCATACGAAAGTAGGGC (((.(((....))).))) | 60.5 | -38 |

| Sequence | Tm [1] [°C] | folding enthalpy [2] [kcal/mol] |
| --- | --- | --- |
| GCCATCGAAAGATACGGC ((((((....)))..))) | 41.5 | -26.4 |
| GCCATCGAAAGATAGGC ((((((....))).))) | 50.1 | -30.3 |
| GCCATCGGAAACGATGAC (.(((((....))))).) | 48.6 | -16 |
| GCCATGACGAAAGTCGGC (((..(((....)))))) | 51 | -20 |
| GCCATGCGAAAGCACAGC ((..(((....)))..)) | 36.6 | -11.2 |
| GCCATGGGAAACCATAGC ((.((((....)))).)) | 36.5 | -25.6 |
| GCCATTCCGAAAGGAGGC (((..(((....)))))) | 44.2 | -18.4 |
| GCCATTTCGAAAGAAGGC (((..(((....)))))) | 33.1 | -25.1 |
| GCCCAAACGAAAGTTGGC (((..(((....)))))) | 45 | -19.2 |
| GCCCAAGGAAACCTAGGC (((.(.(....).).))) | 32.8 | -22.2 |
| GCCCAAGGAAACTTGAGC ((.((((....)))).)) | 37.7 | -25.1 |
| GCCCACGAAAGTGAAGGC ((((((....)))..))) | 52.1 | -28.2 |
| GCCCACGAAAGTGTAGGC ((((((....)))..))) | 52.8 | -24.5 |
| GCCCACGGAAACGCGGGC ((((.((....)).)))) | 62.3 | -47.5 |
| GCCCAGCCGAAAGGCGGC (((..(((....)))))) | 62.4 | -10.6 |
| GCCCAGCGAAAGCACGGC (((..((....))..))) | 52.1 | -18.4 |
| GCCCAGCGAAAGCATGGC (((..((....))..))) | 56 | -16 |
| GCCCAGCGAAAGCCGAGC ((.(.((....)).).)) | 40.6 | -7.29 |
| GCCCAGCGAAAGCTATGC ((..(((....)))..)) | 25.6 | -5.13 |
| GCCCAGCGAAAGCTTAGC ((..(((....)))..)) | 32.8 | -8.7 |
| GCCCATGGAAACATGAGC ((.((((....)))).)) | 43.1 | -27.9 |
| GCCCATGGAAACATGGAC (.(((((....))))).) | 46.7 | -15.1 |
| GCCCCACGAAAGTGTGGC (((.(((....))).))) | 57.9 | -35.9 |

| Sequence | Tm [1] [°C] | folding enthalpy [2] [kcal/mol] |
| --- | --- | --- |
| GCCCCCGAAAGGGACGGC ((((((....)))..))) | 50.9 | -21 |
| GCCCCCGAAAGGGCGGGC ((((((....)))..))) | 63.7 | -17.9 |
| GCCCCCGAAAGGGGTGGC ((((((....)))..))) | 56.6 | -12.8 |
| GCCCCCGAAAGGGTCGGC ((((((....)))..))) | 50.4 | -17.1 |
| GCCCCCGAAAGGGTTGGC ((((((....)))..))) | 52.6 | -18 |
| GCCCCGCGAAAGCAGAGC ((.(.((....)).).)) | 32.8 | -11.5 |
| GCCCCGCGAAAGCATGGC (((..((....))..))) | 45.4 | -17.4 |
| GCCCCGCGAAAGCCAGGC (((..((....))..))) | 44.8 | -20.8 |
| GCCCCGCGAAAGCCGGGC ((((.((....)).)))) | 66.4 | -18.3 |
| GCCCCGCGAAAGCGGAGC ((.((((....)))).)) | 68.1 | -22 |
| GCCCCGCGAAAGCTGTGC ((.(.((....)).).)) | 30.4 | -12.1 |
| GCCCCGGCGAAAGCCGGC (((..(((....)))))) | 39.8 | -2.7 |
| GCCCCGGGAAACCAGGGC ((((.((....)).)))) | 55.5 | -33 |
| GCCCGATCGAAAGATGGC (((..(((....)))))) | 40.2 | -23.6 |
| GCCCGCCGAAAGGCAGGC (((.(((....))).))) | 69 | -20.8 |
| GCCCGCCGAAAGGCCGGC (((.(((....))).))) | 64.8 | -19.4 |
| GCCCGCCGAAAGGCTGGC (((.(((....))).))) | 65.1 | -36.2 |
| GCCCGCGAAAGCGTCGGC ((((((....)))..))) | 56.5 | -17.9 |
| GCCCGCGAAAGCGTGGGC ((((((....)))..))) | 68.6 | -24.9 |
| GCCCGCGGAAACGCGAGC ((.((((....)))).)) | 62.2 | -17.3 |
| GCCCGGCGAAAGCAAGGC (((..((....))..))) | 59 | -18.6 |
